Ends that are not written are not given here.
Columns and labels:
[1] = molecular target: integrin αvβ3 (Homo sapiens, UniProt P05106+P06756); test: Bio-layer interferometry; type: binding
Method in brief: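 Biotinylated test peptide, 25 μM stock in 5% DMSO/95% water, diluted 100-fold in 0.05% Tween 20 in 1X PBS. The peptide was loaded onto streptavidin biosensors for 300 s, with 60 s buffer-only steps on either side. Association ran 600 s against human recombinant integrin αvβ3 at 10–300 nM in the same buffer. kon and koff were fitted to a single-binding-site association model.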

[2] = tested on: MDA-MB-231 tumors; test: Biodistribution in orthotopic MDA-MB-231 xenograft mouse model; type: in vivo; conditions: AXT050-IRD800 intravenous, organs harvested 24 h post injection

Sequence of integrin αvβ3 (P06756 31-992 limits assumed): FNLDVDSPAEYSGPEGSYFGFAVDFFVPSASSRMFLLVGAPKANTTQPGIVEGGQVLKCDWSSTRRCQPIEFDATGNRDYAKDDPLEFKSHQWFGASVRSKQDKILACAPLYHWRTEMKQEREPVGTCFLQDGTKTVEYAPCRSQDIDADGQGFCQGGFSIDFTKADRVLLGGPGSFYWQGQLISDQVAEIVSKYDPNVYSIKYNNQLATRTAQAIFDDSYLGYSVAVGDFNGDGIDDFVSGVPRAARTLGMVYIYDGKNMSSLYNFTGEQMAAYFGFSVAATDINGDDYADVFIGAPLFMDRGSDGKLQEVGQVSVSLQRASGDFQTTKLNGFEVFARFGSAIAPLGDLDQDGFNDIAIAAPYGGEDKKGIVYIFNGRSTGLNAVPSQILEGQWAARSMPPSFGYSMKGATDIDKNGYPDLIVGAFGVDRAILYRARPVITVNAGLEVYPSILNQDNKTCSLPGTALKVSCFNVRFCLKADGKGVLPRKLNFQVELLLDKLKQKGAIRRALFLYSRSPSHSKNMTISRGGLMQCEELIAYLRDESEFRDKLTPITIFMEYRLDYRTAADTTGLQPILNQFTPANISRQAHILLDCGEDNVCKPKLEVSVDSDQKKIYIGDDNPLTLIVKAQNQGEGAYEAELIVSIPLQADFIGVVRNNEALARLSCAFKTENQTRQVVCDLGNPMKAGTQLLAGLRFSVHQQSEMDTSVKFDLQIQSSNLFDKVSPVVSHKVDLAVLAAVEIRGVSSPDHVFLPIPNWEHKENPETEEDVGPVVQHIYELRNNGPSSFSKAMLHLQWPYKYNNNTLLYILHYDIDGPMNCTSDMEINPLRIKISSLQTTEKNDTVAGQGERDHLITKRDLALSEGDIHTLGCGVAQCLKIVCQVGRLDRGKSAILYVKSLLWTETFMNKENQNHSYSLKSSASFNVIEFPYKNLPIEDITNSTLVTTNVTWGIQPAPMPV
Sequence of integrin αvβ3 (P05106 27-718 limits assumed): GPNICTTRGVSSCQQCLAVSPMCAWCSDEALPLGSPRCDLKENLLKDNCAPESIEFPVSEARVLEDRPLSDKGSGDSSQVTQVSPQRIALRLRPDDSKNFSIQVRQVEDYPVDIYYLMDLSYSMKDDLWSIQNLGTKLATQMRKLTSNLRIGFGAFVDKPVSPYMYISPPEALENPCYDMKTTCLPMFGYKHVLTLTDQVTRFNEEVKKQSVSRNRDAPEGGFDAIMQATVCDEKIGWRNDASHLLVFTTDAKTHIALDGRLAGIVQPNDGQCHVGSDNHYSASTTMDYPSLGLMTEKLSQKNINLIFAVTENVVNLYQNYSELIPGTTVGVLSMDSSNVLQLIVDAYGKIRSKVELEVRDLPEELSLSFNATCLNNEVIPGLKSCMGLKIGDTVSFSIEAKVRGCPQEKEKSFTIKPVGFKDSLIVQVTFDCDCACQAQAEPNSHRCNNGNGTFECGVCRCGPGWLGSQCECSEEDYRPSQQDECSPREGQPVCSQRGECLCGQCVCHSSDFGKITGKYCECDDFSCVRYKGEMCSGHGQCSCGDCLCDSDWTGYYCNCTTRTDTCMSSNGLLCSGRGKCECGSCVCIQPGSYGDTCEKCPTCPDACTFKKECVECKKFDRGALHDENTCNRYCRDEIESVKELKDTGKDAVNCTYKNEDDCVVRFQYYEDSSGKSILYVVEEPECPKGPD

## LRRFSTAPFAFIDINDVINF [AXT050]
[1]
  koff: 0.0032 s⁻¹
[2]
  organ with highest detection / main route of clearance: highest level of its detection in the kidneys

Source: paper PMC6035748 (Journal of biomedical materials research. Part A, 2018)
